Screens (PubChem)
The list is not random: actives were taken first. Their share in the collection is about 4.9%.
APP 5'UTR act: activates APP 5'UTR luciferase reporter; activation, % at 2 µM; SH-SY5Y APP 5'UTR luciferase reporter, luminescence; zero percent = DMSO vehicle wells; 1% of 190,000 active;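 active = activation above a set limit, based on mean plus 3 SD of controls, cut at about 140% in these data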
STAT1 inh: reduces IFN-gamma driven STAT1 reporter signal; NIH 3T3 STAT1-luciferase reporter, luminescence; inhibition, % at 5.5 µM; 0.35% of 200,000 active;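 active = inhibition above a set limit, the mean inhibition across all tested compounds plus 3 SD, cut at about 34% in these data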
STAT3 act: activators of IL-6 induced STAT3 signaling; U3A cells, IL-6 STAT3-luciferase reporter, luminescence; 100% = signal with IL-6 EC80 alone; activation (% of control), % at 5.6 µM; 0.91% of 190,000 active;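 active = activation above the screen-wide mean of compound activation plus 3 SD, cut at about 130% in these data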
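Test system: Human STAT1-deficient U3A cells with stable STAT3-luciferase reporter | Also added: Interleukin-6, 33 ng/mL | Timing: Compound pre-incubation 1 h before IL-6, then 6 h stimulation at 37 °C | Technique: Luciferase reporter luminescence | Read-out: Percent of IL-6-only median luminescence | Benchmarks: IL-6-only wells as 100% reference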
STAT1 act: activators of IFN-gamma induced STAT1 signaling. NIH 3T3 STAT1-luciferase reporter, luminescence; 100% = IFN-gamma alone, no compound. activation (% of control), % at 5.5 µM. 2.6% of 200,000 active. AID 932;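 active = activation above the screen-wide mean activation plus 3 SD, cut at about 130% in these data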
NF-kB neuron act: compounds increasing NF-kB expression in human neuronal cells; NF-kB reporter expression; hits give high values; fold change at 12.5 µM; 1.6% of 190,000 active; AID 1239; in the data active = fold change above about 3.3
STAT3 inh-1: STAT3 signaling inhibition; U3A cells, IL-6 STAT3-luciferase reporter, luminescence; host cell line lacks STAT1; inhibition, % at 5.5 µM; 0.89% of 190,000 active; AID 862;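 active = inhibition above the mean inhibition across all screened compounds plus 3 SD, cut at about 44% in these data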
STAT3 inh-2: STAT3 inhibition, confirmation assay; shares compounds with STAT3 inh-1; U3A cells, IL-6 STAT3 luciferase reporter, luminescence; cell line lacks STAT1; inhibition, % at 5.7 µM; 45% of 1,200 active; AID 1265;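 active = inhibition above the hit cutoff computed for the primary STAT3 screen, cut at about 44% in these data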
NFkB inh 2: NF-kappaB inhibition in STAT3 inhibitor counter-screen | shares compounds with STAT3 inh-1 | HEK293T NF-kB luciferase reporter, TNF-alpha induced | inhibition, % at 5.7 µM | 36% of 1,200 active;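 active = inhibition above the mean of solvent-only control wells plus 3 SD, cutoff set per campaign, cut at about 13% in these data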
STAT1 inh STAT3c: inhibits STAT1, counter-screen to STAT3 inhibitors; shares compounds with STAT3 inh-1; NIH 3T3 STAT1-luciferase reporter, IFN-gamma induced, luminescence; inhibition, % at 5.7 µM; 27% of 1,200 active;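 active = inhibition above the mean plus 3 SD of solvent-only control wells, limit set per screening run, cut at about 16% in these data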
Hits are given with their value; n = inactive; x = no result shown.

SMILES	APP 5'UTR act	STAT1 inh	STAT3 act	STAT1 act	NF-kB neuron act	STAT3 inh-1	STAT3 inh-2	NFkB inh 2	STAT1 inh STAT3c
CCOc1ccccc1NC(=S)Nc1ncccc1C	n	n	n	n	n	n	x	x	x
CCN1CCN(C(=O)N2CCOCC2)CC1	n	n	n	n	n	n	x	x	x
CCc1ccc(NC(=O)c2cc(C)on2)cc1	200.5	n	n	n	5.79	49.3	n	n	n
O=C(Nc1c(C(=O)Nc2cccc(F)c2)oc2ccccc12)c1ccc2c(c1)OCO2	n	n	n	n	n	n	x	x	x
Cc1cccc(OCC(=O)Nc2ccc(N3CCN(C(=O)c4ccco4)CC3)cc2)c1	n	n	n	n	n	54	49	n	17
O=C(Nc1ccc2c(c1)OCCO2)c1oc2ccccc2c1NC(=O)C1CC1	n	n	n	n	n	n	x	x	x
S=C1NCCNC(=S)NCCOCCOCCOCCN1	n	n	n	n	n	n	x	x	x
COc1cccc(C(=O)Cn2c(=N)n(C)c3ccccc32)c1	229	n	n	n	4.4	46	n	n	n
NC1=C([N+](=O)[O-])C(c2ccc(F)cc2)C2=C(CCCC2=O)O1 (stereo not drawn)	n	n	n	n	n	n	x	x	x
Cc1ccc(N(C(=O)CCl)C(C(=O)NC2CCCCC2)c2cccnc2)cc1C (stereo not drawn)	n	n	n	n	n	70	102	40	40
CN(C)C(=O)C1C2NC(=S)N(c3cccc(Cl)c3)C1(C)Oc1ccc(Cl)cc12 (stereo not drawn)	n	n	n	n	n	n	x	x	x
CCOC(=O)c1c(C)[nH]c(C2=NNC(=Nc3ccc(OCC)cc3)SC2)c1C	n	n	n	n	n	60	n	n	n
Cc1sc(NC(=O)c2ccco2)c(C(c2cccnc2)N2CCC(C)CC2)c1C (stereo not drawn)	n	n	n	n	n	68	67	16	n
O=C(Nc1ccc(S(=O)(=O)N2CCCC2)cc1)c1ccc(CN2CCc3ccccc3C2)cc1	n	n	n	n	n	82	85	34	n
COc1ccc(S(=O)(=O)N(C)C)cc1NCC(=O)Nc1ccc(Br)c(C)c1	n	n	n	n	n	n	x	x	x
CCCCC(=O)Nc1cc(C(=O)NCCc2ccccc2)ccc1Cl	n	n	n	n	n	n	x	x	x
COc1ccc2cc3cc(C(=O)NCc4ccco4)oc3nc2c1	n	n	n	n	n	n	x	x	x
COc1ccc(CCc2nnc(CCC(=O)NCc3cc(C(C)C)no3)o2)cc1	n	n	n	n	n	n	x	x	x
NC(=O)C1CCN(C(=O)CCSc2ccc(Cl)cc2)CC1	n	n	n	n	n	n	x	x	x
COc1ccc(-c2cc(=O)c3cc(F)ccc3[nH]2)cc1	n	n	n	n	n	n	x	x	x
O=C(Nc1nsc(-c2ccccc2)n1)c1cccs1	149	n	n	148	4.2	45	n	n	n
CC1C/C(=C/c2ccncc2)C(=O)/C(=C/c2ccncc2)C1 (stereo not drawn)	n	n	n	n	n	53.3	43.7	n	19.1
NS(=O)(=O)c1ccc(CCNc2ncnc3sccc23)cc1	n	n	n	n	n	54	48	n	23
CC(=O)Nc1ccc2oc(-c3ccccc3Br)nc2c1	162	n	n	n	7.3	48	n	n	n
O=C(CN1CCC(C(=O)c2cccc(Cl)c2)CC1)Nc1ccc(C(=O)O)cc1	n	n	n	n	n	n	x	x	x
SMILES	APP 5'UTR act	STAT1 inh	STAT3 act	STAT1 act	NF-kB neuron act	STAT3 inh-1	STAT3 inh-2	NFkB inh 2	STAT1 inh STAT3c
O=C(/C(=N\Nc1ccccc1)Sc1nnnn1-c1ccccc1)c1ccccc1	n	n	n	n	n	n	x	x	x
CCOc1ccc(-c2nnc(SCC(=O)Nc3cc(C)on3)o2)cc1	n	n	n	n	n	49	n	16	n
C=CCn1c(C)cc(C(=O)COC(=O)CNC(=O)c2ccccc2)c1C	n	n	n	n	n	46	n	n	n
N#C/C(=N\Nc1ccc(S(=O)(=O)N2CCCCCC2)cc1)C(N)=S	n	n	n	n	n	n	x	x	x
NC(=O)c1ccsc1NC(=O)COC(=O)Cc1cccc2ccccc12	n	n	n	n	n	75	74	19	20
COc1ccc(NC(=S)Nc2ncccc2C)c(OC)c1	n	n	n	n	n	47	n	n	n
N=c1c2c(n(Cc3ccccc3)c3c1CCC3)CCC2	n	n	n	n	n	49	n	n	24
CC(C)(C)c1ccc(-c2cn(-c3ccc(Br)cc3)c3[n+]2CCCS3)cc1	n	n	n	n	n	n	x	x	x
COc1ccccc1OP(=O)(O)Oc1ccccc1OC	n	n	n	n	n	n	x	x	x
O=C(Nc1ccc(Cc2ccncc2)cc1)c1ccc(S(=O)(=O)N2CCCC2)cc1	n	n	n	n	n	68	66	15	n
Cc1ccc(S(=O)(=O)N(C)CCCC(=O)Nc2ccncc2)cc1	n	n	n	n	n	50	n	n	n
CC1(C)Cc2c(cnn2-c2ccccc2)C(=O)/C1=N\NC(=O)c1ccccc1O	n	n	n	n	n	n	x	x	x
COc1ccccc1C1c2c(C)nn(-c3ccccc3)c2NC(=O)C1NC(=O)c1ccccc1 (stereo not drawn)	n	n	n	n	n	n	x	x	x
CCC(C)(C)c1ccc(OCCCC[n+]2cccc(C)c2)c(C(C)(C)CC)c1	n	n	n	n	n	67	50	n	n
Cc1ccc(-c2cn3c(n2)CCCC3)cc1	n	n	n	n	n	n	x	x	x
C=CCN=C1NN=C(c2cc(C)n(CCOC)c2C)CS1	n	n	n	n	n	78	n	n	n
CCSc1nnc(NC(=O)c2cc(OC)c(OC)c(OC)c2)s1	n	n	n	n	n	n	x	x	x
CC(C)CNS(=O)(=O)c1ccc(CCC(=O)NCCC2=CCCCC2)cc1	n	n	n	n	n	n	x	x	x
Cc1cccc(NC(=O)c2onc3c2CCCC3)n1	158	n	n	n	n	71	55	18	n
CCOC(=O)c1ccc(NC(=O)c2cccc(S(=O)(=O)N3CCOCC3)c2)cc1	n	n	n	n	n	58	n	n	n
COc1ccc(/C=N/NC(=S)NC2CCS(=O)(=O)C2)cc1 (stereo not drawn)	n	n	n	n	n	n	x	x	x
Cc1ccc(C(=O)N2CCN(c3cnn(C)c(=O)c3Cl)CC2)cc1	n	n	n	n	n	n	x	x	x
CCN1CCN(C(=O)c2cc(COc3ccc4ncccc4c3)on2)CC1	n	n	n	n	n	45	n	n	18
CN(C)c1ccc(-c2nnc(-c3cccs3)o2)cc1	163.3	n	n	n	7.23	54.9	n	n	n
Cc1ccc(NC(=O)N2CCc3ccccc32)cc1C	160	n	n	n	9.2	62	n	n	n
CCc1ccc(N(CC(=O)NCc2ccc(F)cc2)C(=O)c2csnn2)cc1	n	n	n	n	n	n	x	x	x
COc1ccc(CCNc2ncnc3sccc23)cc1OC	n	n	n	n	n	89	89	40	31
